KCNQ1 inh – human KCNQ1 channel inhibition. CHO-K1 KCNQ1, FluxOR thallium flux fluorescence; active compounds read high. B-score at 10 µM. 1.3% of 310,000 active. AID 2642;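 active = compounds whose thallium flux B-score, printed positive for inhibition, exceeds three library SD while starting fluorescence stays within three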;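 note: channel opened by potassium depolarization with thallium stimulus after 20 min compound exposure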
KCNK3 inh – human KCNK3 channel inhibition, primary screen; B-score at 10 µM; CHO-KCNK3 thallium flux, FluxOR fluorescence; active compounds read low; O14649; 0.84% of 340,000 active;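 active = B-score under library mean minus 4 SD, starting fluorescence ratio at most library mean plus 5 SD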;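 note: more negative B-score means stronger inhibition of thallium flux through KCNK3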
KCNK9 inh – human KCNK9 channel inhibition. B-score at 10 µM. Q9NPC2. AID 488922. HEK293 KCNK9, FluxOR thallium flux fluorescence; active compounds read low. 1.2% of 310,000 active;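 active = ratio B-score over 3 SD below the library mean, with starting fluorescence within 5 SD of its mean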;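 note: negative B-score means less thallium flux so channel inhibition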
Target sequence (Q9NPC2 whole entry, looked up): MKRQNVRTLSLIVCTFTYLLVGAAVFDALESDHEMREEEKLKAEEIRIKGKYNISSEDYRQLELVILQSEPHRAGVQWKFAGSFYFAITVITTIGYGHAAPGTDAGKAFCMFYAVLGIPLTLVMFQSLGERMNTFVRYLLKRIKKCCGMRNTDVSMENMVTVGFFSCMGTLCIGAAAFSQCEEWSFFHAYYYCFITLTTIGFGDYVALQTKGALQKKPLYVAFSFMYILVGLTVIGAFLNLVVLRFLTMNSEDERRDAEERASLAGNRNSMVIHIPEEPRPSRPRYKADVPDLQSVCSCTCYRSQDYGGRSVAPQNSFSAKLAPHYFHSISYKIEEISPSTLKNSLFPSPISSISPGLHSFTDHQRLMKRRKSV
KCNQ1 act – human KCNQ1 channel potentiation or activation; 0.35% of 310,000 active; CHO-K1 KCNQ1, thallium flux FluxOR fluorescence; active compounds read high; B-score at 10 µM;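 active = fluorescence ratio B-score, a plate-corrected score, at least three library SD, with initial intensity B-score within 5 SD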
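Assay system: CHO-K1 cells stably expressing KCNQ1. Medium: assay buffer for compound exposure, DMSO matched across wells. Timing: 37 °C overnight plating, 90-min dark dye load, 20-min compound pretreatment. Signal: kinetic FluxOR fluorescence, 10 s baseline plus 110 s post-stimulus.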
hERG protect – shields human hERG channel from block by proarrhythmic agents. CHO-hERG, FluxOR thallium flux, dofetilide IC70 present. activation (rescue from dofetilide block), less the hit threshold, % at 10 µM. 0.51% of 310,000 active. AID 1511;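 active = activation above the mean of controls blocked by dofetilide plus 5 SD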;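 note: thallium influx through hERG after potassium depolarization seen as dye fluorescence rise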
KCNK3 inh conf – human KCNK3 channel inhibition, confirmation assay. shares compounds with KCNK3 inh. CHO-KCNK3 thallium flux, FluxOR fluorescence; 0% buffer, 100% carvedilol maximal block. ratio percent of control, % at 10 µM. 99% of 2,400 active. AID 651638;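 active = ratio percent of control, averaged over triplicates, above buffer control mean plus 5 SD, cut at about 64% in these data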;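 note: ratio is the fluorescence rise from min to max over baseline after thallium stimulus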
KCNK3 noninduced – KCNK3 inhibitor counter-screen hit in non-induced cells; shares compounds with KCNK3 inh; non-induced KCNK3 parental cells, FluxOR thallium flux; active compounds read low; thallium flux ratio (lower = more inhibition) at 10 µM; 40% of 2,400 active;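 active = thallium flux ratio, averaged over three wells, more than 5 SD below the buffer control mean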;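 note: host cells are CHO cells without KCNK3 induction; ratio is peak minus trough fluorescence over baseline then normalized to buffer controls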
* marks the source's active call; other numbers are inactive results. An excerpt weighted towards active compounds, which were near 3.1% of everything screened.

How did C/C(=N\N=C1\NC(=O)C(Cc2ccccc2)S1)c1ccccc1 (centres undefined) do in these assays?
KCNQ1 inh: inactive; KCNK3 inh: -10*; KCNK9 inh: inactive; KCNQ1 act: inactive; hERG protect: -3; KCNK3 inh conf: 103*; KCNK3 noninduced: 0.16*

How did Cc1ccc(S(=O)(=O)N2CCC(C(=O)N3CCCC(C(F)(F)F)C3)CC2)cc1C (centres undefined) do in these assays?
KCNQ1 inh: inactive; KCNK3 inh: inactive; KCNK9 inh: inactive; KCNQ1 act: inactive; hERG protect: -9

Results for N#Cc1cccc(CN2CCCN(Cc3ccc(F)cc3)S2(=O)=O)c1 ?
KCNQ1 inh: inactive; KCNK3 inh: -9.2*; KCNK9 inh: inactive; KCNQ1 act: inactive; hERG protect: -4; KCNK3 inh conf: 94*; KCNK3 noninduced: 0.15*

What do the screens show for `CC1(C)NC(=O)N(CC(=O)N2CCCC(C(F)(F)F)C2)C1=O` (centres undefined)?
KCNQ1 inh: inactive; KCNK3 inh: inactive; KCNK9 inh: inactive; KCNQ1 act: inactive; hERG protect: -16

Results for O=C(NCc1ccccc1)C1CCCN(C(=O)c2ccc(F)cc2)C1 (centres undefined) ?
KCNK3 inh: inactive

What do the screens show for `CCOC(=O)C1CCCN(C(=O)c2cc(-c3ccc(C)cc3)nc3ccccc23)C1` (centres undefined)?
KCNQ1 inh: inactive; KCNK3 inh: -9.7*; KCNK9 inh: inactive; KCNQ1 act: inactive; hERG protect: -31; KCNK3 inh conf: 108*; KCNK3 noninduced: inactive

What do the screens show for `Cc1ccc(OCCOC(=O)c2c(-c3ccccc3)noc2C)cc1`?
KCNQ1 inh: inactive; KCNK3 inh: -8.8*; KCNK9 inh: -6.7*; KCNQ1 act: inactive; hERG protect: -10; KCNK3 inh conf: 101*; KCNK3 noninduced: inactive

What do the screens show for `CCOC(=O)C1=C(c2ccccc2)NC(SCC(=O)Nc2cccc(C)c2)=C(C#N)C1c1ccco1` (centres undefined)?
KCNQ1 inh: inactive; KCNK3 inh: -8.7*; KCNK9 inh: -6.7*; KCNQ1 act: inactive; hERG protect: -7; KCNK3 inh conf: 113*; KCNK3 noninduced: inactive

How did CCn1c(C)nc2cc(C(=O)N3N=C(CCOC)CC3(O)C(F)(F)F)ccc21 (centres undefined) do in these assays?
KCNQ1 inh: inactive; KCNK3 inh: inactive; KCNK9 inh: inactive; KCNQ1 act: inactive; hERG protect: -13

Results for CC(Cc1cccs1)NC(=O)Nc1ccc(Cl)cc1 (centres undefined) ?
KCNQ1 inh: inactive; KCNK3 inh: inactive; KCNK9 inh: inactive; KCNQ1 act: inactive; hERG protect: -4

How did CCn1c(-c2cc(-c3ccc(C)cc3)nc3ccccc23)n[nH]c1=S do in these assays?
KCNQ1 inh: inactive; KCNK3 inh: inactive; KCNK9 inh: inactive; KCNQ1 act: inactive; hERG protect: -1

How did CCOC(=O)c1cnc2ccc(OC)cc2c1Nc1ccc2c(c1)OCCO2 do in these assays?
KCNQ1 inh: inactive; KCNK3 inh: -12*; KCNK9 inh: inactive; KCNQ1 act: inactive; hERG protect: -11; KCNK3 inh conf: 135*; KCNK3 noninduced: 0.16*

How did O=C(N/N=C/c1ccccc1F)c1cccc(NC(=O)c2ccccc2Cl)c1 do in these assays?
KCNQ1 inh: inactive; KCNK3 inh: -8.8*; KCNK9 inh: inactive; KCNQ1 act: inactive; hERG protect: -10; KCNK3 inh conf: 107*; KCNK3 noninduced: 0.16*

Results for O=C1NC(=O)/C(=C\c2ccc(Cl)cc2Cl)N1 ?
KCNK3 inh: inactive

Results for Cc1cc(C)n(-c2ccc(C(=O)N3CCN(c4ccccn4)CC3)cc2)n1 ?
KCNK3 inh: inactive

What do the screens show for `CCOc1ccc(S(=O)(=O)N2CCCC(C(=O)NCC3CCCO3)C2)cc1` (centres undefined)?
KCNQ1 inh: inactive; KCNK3 inh: inactive; KCNK9 inh: inactive; KCNQ1 act: inactive; hERG protect: -9
